From ChEMBL document CHEMBL3784997 (J Med Chem, 2016) come the findings set out here.

Test [1] addresses T1, Adenosine receptor A1 (Homo sapiens) (UniProt P30542).
T1 sequence (whole entry): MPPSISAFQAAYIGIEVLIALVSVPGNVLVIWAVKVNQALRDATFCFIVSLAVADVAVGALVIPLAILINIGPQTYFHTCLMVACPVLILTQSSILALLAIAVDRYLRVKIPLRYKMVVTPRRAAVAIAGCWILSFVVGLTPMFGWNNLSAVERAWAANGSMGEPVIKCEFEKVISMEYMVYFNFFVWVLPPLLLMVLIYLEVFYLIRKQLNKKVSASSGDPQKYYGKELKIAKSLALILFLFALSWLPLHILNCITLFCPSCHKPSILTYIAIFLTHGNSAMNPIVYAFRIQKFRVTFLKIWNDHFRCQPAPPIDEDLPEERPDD
In words: Displacement of [3H]DPCPX from human Adenosine A1 receptor expressed in CHO cells at 1 uM after 60 mins. It is filed as cell-based. An outline of the steps: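 Competition binding on membranes from CHO cells expressing human A1, labelled with 2 nM [3H]DPCPX. Non-specific binding was defined with 10 µM R-PIA, and incubation was at 25 °C for 60 min. The value is percent inhibition of specific binding at 1 µM test compound (n = 2, average).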

Test [2] addresses Adenosine receptor A2a (Homo sapiens) (UniProt P29274). Kind of test: Displacement of [3H]ZM241385 from human Adenosine A2A receptor expressed in HeLa cells at 1 uM after 30 mins. The format is cell-based. An outline of the steps:
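Membranes from HeLa cells expressing human A2A were labelled with 3 nM [3H]ZM241385, with non-specific binding defined by 50 µM NECA, and incubated at 25 °C for 30 min. The value is percent displacement of specific binding at 1 µM test compound (n = 2).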
(In general: In a radioligand displacement assay an active substance lowers the binding of a labelled ligand.)

For test [3], the target named is T2, Adenosine receptor A2b (Homo sapiens) (UniProt P29275).
T2 sequence (whole entry): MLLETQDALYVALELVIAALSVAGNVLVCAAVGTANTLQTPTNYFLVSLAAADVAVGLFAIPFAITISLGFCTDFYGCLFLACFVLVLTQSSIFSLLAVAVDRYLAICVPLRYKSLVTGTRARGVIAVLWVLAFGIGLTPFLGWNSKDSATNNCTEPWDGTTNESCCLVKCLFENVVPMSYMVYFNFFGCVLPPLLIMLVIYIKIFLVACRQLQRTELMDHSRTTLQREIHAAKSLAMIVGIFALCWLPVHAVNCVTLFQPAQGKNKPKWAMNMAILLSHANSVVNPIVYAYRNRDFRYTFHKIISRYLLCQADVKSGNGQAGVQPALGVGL
In words: Displacement of [3H]DPCPX from human Adenosine A2B receptor expressed in HEK293 cells at 1 uM after 30 mins. The format is cell-based. An outline of the steps:
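Membranes from HEK-293 cells expressing human A2B were labelled with 35 nM [3H]DPCPX, with non-specific binding defined by 400 µM NECA, and incubated at 25 °C for 30 min.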

Test [4] concerns the target T3, Adenosine receptor A3 (Homo sapiens) (UniProt P0DMS8).
T3 sequence (whole entry): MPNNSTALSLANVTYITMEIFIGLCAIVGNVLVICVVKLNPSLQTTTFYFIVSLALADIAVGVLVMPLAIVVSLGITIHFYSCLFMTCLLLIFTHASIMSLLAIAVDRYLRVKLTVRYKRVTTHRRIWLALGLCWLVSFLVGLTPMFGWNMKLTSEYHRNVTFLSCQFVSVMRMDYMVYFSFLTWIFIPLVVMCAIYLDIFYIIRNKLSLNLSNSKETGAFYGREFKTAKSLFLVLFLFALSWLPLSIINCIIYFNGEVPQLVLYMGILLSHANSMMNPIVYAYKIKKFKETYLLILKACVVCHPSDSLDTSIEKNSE
Kind of test: Displacement of [3H]NECA from human Adenosine A3 receptor expressed in HeLa cells at 1 uM after 180 mins.

For another test, the target named is T4, Adenosine receptor A2b (Homo sapiens, UniProt P29275).
T4 sequence (P29275 whole entry): T2 sequence (whole entry)
Kind of test: Displacement of [3H]DPCPX from human Adenosine A2B receptor expressed in HEK293 cells after 30 mins. It is filed as cell-based.

Adenosine receptor A2a (Homo sapiens), sequence (P29274 whole entry): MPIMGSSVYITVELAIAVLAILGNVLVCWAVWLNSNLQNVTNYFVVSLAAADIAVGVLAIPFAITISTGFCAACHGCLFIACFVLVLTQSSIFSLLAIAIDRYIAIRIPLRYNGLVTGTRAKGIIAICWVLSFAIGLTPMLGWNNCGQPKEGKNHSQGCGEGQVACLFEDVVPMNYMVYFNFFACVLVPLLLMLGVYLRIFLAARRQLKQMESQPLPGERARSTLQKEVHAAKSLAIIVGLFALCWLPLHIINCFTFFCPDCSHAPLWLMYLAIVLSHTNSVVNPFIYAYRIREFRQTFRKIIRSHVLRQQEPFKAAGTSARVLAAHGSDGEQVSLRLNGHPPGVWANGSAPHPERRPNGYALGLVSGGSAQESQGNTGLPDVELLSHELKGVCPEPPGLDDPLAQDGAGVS

As for `CCOC(=O)C1=C(C)Nc2nccn2C1c1ccoc1` (racemic), the Activity in test [1] amounted to 2%; in test [2], 1%; in test [3] it was 12%; in test [4] it was 3%.
The corresponding values for `CCOC(=O)C1=C(C)Nc2ncnn2C1c1ccco1` (racemic) are 15%, 20%, 3% and 4%.
The corresponding values for `CCOC(=O)C1=C(C)Nc2nccn2C1c1ccsc1` (racemic) are 1%, 3%, 10% and 2%.
For `CCOC(=O)C1=C(C)NC(=O)CC1c1ccoc1` (racemic) the same measures were 9%, 8%, 14% and 15%.
Consider `O=C1NC2=C(C(=O)OC2)C(c2ccco2)N1` (racemic), for which the Activity in test [1] stood at 3%; in test [2] it was 2%; in test [3], 2%; in test [4], 3%.
As to `CC1=C(C(=O)OC(C)C)C(c2ccoc2)CC(=O)N1` (racemic), the Activity in test [1] came out at 23%; in test [2], 25%; in test [3], 20%; in test [4], 24%.
As a reminder, the Ki is the equilibrium dissociation constant of an inhibitor or competing ligand from its target. Higher therefore signals weaker binding. On to `CC1=C(C(=O)OC(C)C)C(c2ccoc2)n2ccnc2N1` (racemic), for which the Activity in test [1] turned out to be 1%; in test [2], 4%; in test [4], 10%. The same molecule returned a Ki at Adenosine receptor A2b of 277 nM.
Regarding `CCOC(=O)C1=C(C)NC(=O)CC1c1cccs1` (racemic), the Activity amounted to 16% in test [1], 11% in test [2], 18% in test [3] and 21% in test [4].
For `CC1=C(C(=O)OC(C)C)C(c2cccs2)NC(=O)N1` (stereo not drawn) the same measures were 37%, 19%, 44% and 14%.
For `O=C1NC2=C(C(=O)OC2)C(c2ccsc2)N1` (racemic) the same measures were 13%, 3%, 8% and 2%.
As for `CCOC(=O)C1=C(C)Nc2nccn2C1c1ccco1` (racemic), the Activity stood at 2% in test [1], 5% in test [2] and 6% in test [4]. In addition, on Adenosine receptor A2b, the Ki is 108 nM.
Take `O=C1NC2=C(C(=O)OC2)C(c2cccs2)N1` (racemic): the Activity was 1% in test [1], 1% in test [2], 10% in test [3] and 1% in test [4].
In the case of `CC1=C(C(=O)OC(C)C)C(c2cccs2)n2c(nc3ccccc32)N1` (racemic), the Activity in test [1] amounted to 1%; in test [2] it was 17%; in test [4] it was 3%. The Ki at Adenosine receptor A2b was 371 nM.
For `CCOC(=O)C1=C(C)Nc2nc3ccccc3n2C1c1ccco1` (racemic) the same measures were 5%, 14%, 1% and 12 nM.
With `CCOC(=O)C1=C(C)NC(=O)NC1c1cccs1` (stereo not drawn), the Activity in test [1] amounted to 1%; in test [2], 33%; in test [3] it was 44%; in test [4], 1%.
As for `CC1=C(C(=O)OC(C)C)C(c2cccs2)n2ncnc2N1` (racemic), the Activity in test [1] was determined as 1%; in test [2], 1%; in test [3], 1%; in test [4], 3%.
For `CCOC(=O)C1=C(C)NC(=O)NC1c1ccco1` (stereo not drawn), the Activity in test [1] is 18%; in test [2], 41%; in test [4], 2%.
As for `CCN1CC2=C(C1=O)C(c1ccsc1)NC(=O)N2` (racemic), the Activity in test [1] was 27%; in test [2] it was 17%; in test [3], 18%; in test [4], 31%.
As for `CC1=C(C(=O)OC(C)C)C(c2ccco2)NC(=O)N1` (stereo not drawn), the Activity in test [1] was found to be 20%; in test [2] it was 30%; in test [4], 1%.
For `CC1=C(C(=O)OC(C)C)C(c2ccoc2)NC(=O)N1` (stereo not drawn) the same measures were 25%, 26% and 3%.
Turning to `CC1=C(C(=O)OC(C)C)C(c2cccs2)CC(=O)N1` (racemic), the Activity in test [1] came to 2%; in test [2], 1%; in test [3], 3%; in test [4], 22%.
As for `CC1=C(C(=O)OC(C)C)C(c2ccsc2)n2c(nc3ccccc32)N1` (racemic), the Activity in test [1] stood at 11%; in test [2], 3%; in test [4], 21%. The Ki at Adenosine receptor A2b was found to be 29.3 nM.
`CCN1CC2=C(C1=O)C(c1ccoc1)NC(=O)N2` (racemic): the Activity came out at 16% in test [1], 13% in test [2], 35% in test [3] and 17% in test [4].
The corresponding values for `CCOC(=O)C1=C(C)Nc2ncnn2C1c1cccs1` (racemic) are 1%, 2%, 15% and 15%.
For `CCN1CC2=C(C1=O)C(c1ccco1)NC(=O)N2` (racemic), the Activity was 7% in test [1], 7% in test [2], 17% in test [3] and 20% in test [4].
On to `CCOC(=O)C1=C(C)NC(=O)NC1c1ccoc1` (stereo not drawn), for which the Activity in test [1] is 21%; in test [2], 39%; in test [4], 1%.
Turning to `CCOC(=O)C1=C(C)Nc2ncnn2C1c1ccoc1` (racemic), the Activity is 2% in test [1], 1% in test [2] and 4% in test [4]. This molecule came in with a Ki on Adenosine receptor A2b of 602 nM.
Take `CCOC(=O)C1=C(C)NC(=O)CC1c1ccsc1` (racemic): the Activity in test [1] was determined as 1%; in test [2] it was 4%; in test [3], 12%; in test [4], 13%.
As to `CCOC(=O)C1=C(C)NC(=O)CC1c1ccco1` (racemic), the Activity turned out to be 22% in test [1], 13% in test [2] and 24% in test [4]. On Adenosine receptor A2b, this molecule came in with a Ki of 2540 nM.
Consider `CCN1CC2=C(C1=O)C(c1cccs1)NC(=O)N2` (racemic), for which the Activity stood at 12% in test [1], 2% in test [2], 28% in test [3] and 21% in test [4].
On to `CCOC(=O)C1=C(C)Nc2nc3ccccc3n2C1c1cccs1` (racemic), for which the Activity in test [1] was determined as 8%; in test [2] it was 16%; in test [4] it was 1%. This molecule registered a Ki on Adenosine receptor A2b of 485 nM.
As for `CC1=C(C(=O)OC(C)C)C(c2ccsc2)NC(=O)N1` (stereo not drawn), the Activity in test [1] was found to be 26%; in test [2], 25%; in test [4], 1%.
In the case of `O=C1NC2=C(C(=O)OC2)C(c2ccoc2)N1` (racemic), the Activity came out at 9% in test [1], 3% in test [2], 9% in test [3] and 1% in test [4].
For the molecule `CCOC(=O)C1=C(C)NC(=O)NC1c1ccsc1` (stereo not drawn), the Activity was determined as 22% in test [1], 39% in test [2] and 24% in test [4].
Turning to `CC1=C(C(=O)OC(C)C)C(c2ccsc2)CC(=O)N1` (racemic), the Activity is 4% in test [1], 3% in test [2], 21% in test [3] and 20% in test [4].
Turning to `CC1=C(C(=O)OC(C)C)C(c2ccco2)CC(=O)N1` (racemic), the Activity in test [1] turned out to be 14%; in test [2], 14%; in test [3], 15%; in test [4] it was 31%.
